Measured values from ChEMBL document CHEMBL4390684, “The synthesis of 4,6-diaryl-2-pyridones and their bioactivation in CYP1 expressing breast cancer cells” (Bioorg Med Chem Lett, 2019).

Assays:
MCF7 [1] = test: Activation factor, ratio of antiproliferative IC50 of ER positive human MCF7 cells expressing low level of CYP to antiproliferative IC50 of […]-induced ER positive human MCF7 cells expressing CYP1A1; assay type: functional
MCF-10A [2] = test: Cytotoxicity against human MCF10A cells assessed as reduction in cell viability after 96 hrs by MTT assay; assay type: cell-based
Procedure, shortened: (§1)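 Antiproliferative IC50 values were determined in MCF-7, MDA-MB-468, TCDD-treated MCF-7 (high CYP1A1 expression) and non-tumour MCF-10A breast cells. Each value is the mean of two independent experiments run in quadruplicate.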

MCF7 [3] = test: Antiproliferative activity against […]-induced ER positive human MCF7 cells expressing CYP1A1 assessed as reduction in cell viability after 96 hrs by MTT assay; assay type: functional, cell-based; details: MCF7, 96 h; procedure, shortened: as §1
MDA-MB-468 [4] = test: Antiproliferative activity against ER negative human MDA-MB-468 cells expressing CYP1A1 and CYP1B1 assessed as reduction in cell viability measured after 96 hrs by MTT assay; assay type: functional, cell-based; details: MDA-MB-468, 96 h; procedure, shortened: as §1
MCF7 [5] = test: Antiproliferative activity against ER positive human MCF7 cells expressing low level of CYP assessed as reduction in cell viability measured after 96 hrs by MTT assay; assay type: functional, cell-based; details: MCF7, 96 h; procedure, shortened: as §1
[6] = Selectivity index, ratio of IC50 for human MCF10A cells to IC50 for human MDA-MB-468 cells expressing CYP1A1 and CYP1B1; assay type: toxicity; details: read-out: Ratio IC50
MCF7 [7] = test: Antiproliferative activity against […]-induced ER positive human MCF7 cells expressing CYP1A1 assessed as reduction in cell viability in presence of CYP 1 inhibitor alpha-naphthoflavone measured after 96 hrs by MTT assay; assay type: functional, cell-based; details: MCF7, 96 h
MDA-MB-468 [8] = test: Antiproliferative activity against ER negative human MDA-MB-468 cells expressing CYP1A1 and CYP1B1 assessed as reduction in cell viability in presence of CYP 1 inhibitor alpha-naphthoflavone at 1 uM measured after 96 hrs by MTT assay; assay type: functional, cell-based; details: MDA-MB-468, 96 h
MCF-10A [9] = test: Antiproliferative activity against human MCF10A cells assessed as reduction in cell viability in presence of CYP 1 inhibitor alpha-naphthoflavone at 1 uM measured after 96 hrs by MTT assay
Cytochrome P450 1B1 [10] = molecular target: T1, Cytochrome P450 1B1 (Homo sapiens, UniProt Q16678); test: Drug metabolism in supersomes expressing human CYP1B1 and coexpressing NADPH reductase assessed as CYP1B1-mediated 4-(3,4-Dihydroxyphenyl)-6-(2,4-dimethoxyphenyl)-1H-pyridin-2-one formation at 10 uM in the presence of NADPH measured at 5 mins interval for 25 mins by reverse phase HPLC method; assay type: ADME; details: recombinant enzyme
T1 sequence (Q16678 whole entry): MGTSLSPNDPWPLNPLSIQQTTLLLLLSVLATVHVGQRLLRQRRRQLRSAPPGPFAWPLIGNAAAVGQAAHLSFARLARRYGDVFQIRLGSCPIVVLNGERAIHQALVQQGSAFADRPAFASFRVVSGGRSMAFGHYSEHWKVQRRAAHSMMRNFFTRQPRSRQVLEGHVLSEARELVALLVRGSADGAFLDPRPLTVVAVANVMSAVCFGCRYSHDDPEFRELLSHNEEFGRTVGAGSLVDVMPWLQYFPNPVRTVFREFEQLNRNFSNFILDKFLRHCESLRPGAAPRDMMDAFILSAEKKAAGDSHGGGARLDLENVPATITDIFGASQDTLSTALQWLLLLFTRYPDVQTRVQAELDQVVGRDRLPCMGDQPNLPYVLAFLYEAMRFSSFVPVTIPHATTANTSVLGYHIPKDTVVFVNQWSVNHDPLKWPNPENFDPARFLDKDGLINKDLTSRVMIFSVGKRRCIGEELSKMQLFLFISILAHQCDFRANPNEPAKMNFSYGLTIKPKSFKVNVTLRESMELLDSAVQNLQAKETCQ
Procedure, shortened: (§2)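 Substrate was incubated with insect-cell Supersomes expressing human CYP1A1 or CYP1B1 plus NADPH reductase, at 20 pmol/mL CYP. Controls used non-CYP Supersomes, or omitted the compound, NADPH or active enzyme. Duplicate samples were taken every 5 min and quenched with ice-cold acetonitrile. After centrifugation, the supernatant was analysed by reverse-phase HPLC for parent depletion (half-life) and metabolite peaks.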

CYP1A1 = molecular target: T2, CYP1A1 (Homo sapiens, UniProt P04798); test: Drug metabolism in supersomes expressing human CYP1A1 and coexpressing NADPH reductase assessed as CYP1A1-mediated drug metabolism by measuring compound half life at 10 uM in the presence of NADPH measured at 5 mins interval for 25 mins by reverse phase HPLC analysis; assay type: ADME; procedure, shortened: as §2
T2 sequence (P04798 whole entry): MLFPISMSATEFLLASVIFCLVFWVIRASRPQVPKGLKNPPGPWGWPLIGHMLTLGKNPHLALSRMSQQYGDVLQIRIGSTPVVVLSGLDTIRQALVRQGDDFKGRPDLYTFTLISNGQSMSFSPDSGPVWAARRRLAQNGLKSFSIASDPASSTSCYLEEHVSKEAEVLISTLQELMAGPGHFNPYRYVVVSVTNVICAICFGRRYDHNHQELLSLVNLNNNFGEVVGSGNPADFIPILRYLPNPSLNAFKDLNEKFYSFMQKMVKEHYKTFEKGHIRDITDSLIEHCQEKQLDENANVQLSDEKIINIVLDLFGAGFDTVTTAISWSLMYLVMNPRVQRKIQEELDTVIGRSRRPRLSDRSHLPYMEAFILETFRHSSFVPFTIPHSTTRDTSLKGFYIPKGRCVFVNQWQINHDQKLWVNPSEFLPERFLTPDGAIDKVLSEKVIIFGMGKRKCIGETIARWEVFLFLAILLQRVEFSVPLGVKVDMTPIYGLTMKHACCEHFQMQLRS

CYP1B1 = molecular target: T3, CYP1B1 (Homo sapiens, UniProt Q16678); test: Drug metabolism in supersomes expressing human CYP1B1 and coexpressing NADPH reductase assessed as CYP1B1-mediated drug metabolism by measuring compound half life at 10 uM in the presence of NADPH measured at 5 mins interval for 25 mins by reverse phase HPLC analysis; assay type: ADME; procedure, shortened: as §2
T3 sequence (Q16678 whole entry): T1 sequence (Q16678 whole entry)

Cytochrome P450 1A1 [11] = molecular target: T4, Cytochrome P450 1A1 (Homo sapiens, UniProt P04798); test: Drug metabolism in supersomes expressing human CYP1A1 and coexpressing NADPH reductase assessed as CYP1A1-mediated 4-(3,4-Dihydroxyphenyl)-6-(2,4-dimethoxyphenyl)-1H-pyridin-2-one formation at 10 uM in the presence of NADPH measured at 5 mins interval for 25 mins by reverse phase HPLC method; assay type: ADME; details: recombinant enzyme; procedure, shortened: as §2
T4 sequence (P04798 whole entry): T2 sequence (P04798 whole entry)

Cytochrome P450 1B1 [12] = molecular target: T1, Cytochrome P450 1B1; test: Drug metabolism in supersomes expressing human CYP1B1 and coexpressing NADPH reductase assessed as CYP1B1-mediated second metabolite retention time at 10 uM in the presence of NADPH measured at 5 mins interval for 25 mins by reverse phase HPLC method; assay type: ADME; details: recombinant enzyme; procedure, shortened: as §2
MCF7 [13] = test: Antiproliferative activity against ER positive human MCF7 cells expressing low level of CYP assessed as reduction in cell viability in presence of CYP 1 inhibitor alpha-naphthoflavone at 1 uM measured after 96 hrs by MTT assay; assay type: functional, cell-based; details: MCF7, 96 h
Cytochrome P450 1A1 [14] = molecular target: T4, Cytochrome P450 1A1; test: Drug metabolism in supersomes expressing human CYP1A1 and coexpressing NADPH reductase assessed as CYP1A1-mediated drug metabolism by measuring retention time at 10 uM in the presence of NADPH measured at 5 mins interval for 25 mins by reverse phase HPLC method; assay type: ADME; details: recombinant enzyme; procedure, shortened: as §2
Cytochrome P450 1B1 [15] = molecular target: T1, Cytochrome P450 1B1; test: Drug metabolism in supersomes expressing human CYP1B1 and coexpressing NADPH reductase assessed as CYP1B1-mediated drug metabolism by measuring retention time at 10 uM in the presence of NADPH measured at 5 mins interval for 25 mins by reverse phase HPLC method; assay type: ADME; details: recombinant enzyme; procedure, shortened: as §2

Compound	Ratio IC50 (MCF7 [1])	IC50 (MCF-10A [2]) [nM]	IC50 (MCF7 [3]) [nM]	IC50 (MDA-MB-468 [4]) [nM]	IC50 (MCF7 [5]) [nM]	selectivity ratio [6]	IC50 (MCF7 [7]) [nM]	IC50 (MDA-MB-468 [8]) [nM]	IC50 (MCF-10A [9]) [nM]	Drug metabolism (Cytochrome P450 1B1 [10])	half-life at 10 µM (CYP1A1) [min]	half-life at 10 µM (CYP1B1) [min]	Drug metabolism (Cytochrome P450 1A1 [11])	Retention_time (Cytochrome P450 1B1 [12]) [min]	IC50 (MCF7 [13]) [nM]	Retention_time (Cytochrome P450 1A1 [14]) [min]	Retention_time (Cytochrome P450 1B1 [15]) [min]
COc1ccc(-c2cc(-c3ccc4c(c3)OCO4)[nH]c(=O)c2)c(OC)c1	18	80000	1000	6000	18000	13	–	–	–	–	–	–	–	–	–	–	–
COc1ccc(-c2cc(-c3ccc4c(c3)OCCO4)cc(=O)[nH]2)c(OC)c1	0.8	6000	3000	500	2500	12	–	–	–	–	–	–	–	–	–	–	–
O=c1cc(-c2ccc3c(c2)OCO3)cc(-c2ccccc2)[nH]1	2	2500	800	800	1600	3.1	–	–	–	–	–	–	–	–	–	–	–
COc1ccc(-c2cc(-c3ccc(OC)cc3OC)[nH]c(=O)c2)c(OC)c1	2	5000	4500	5000	9000	1	–	–	–	–	–	–	–	–	–	–	–
COc1ccc(OC)c(-c2cc(-c3ccc4c(c3)OCO4)cc(=O)[nH]2)c1	100	5000	20	20	2000	250	–	–	–	–	–	–	–	–	–	–	–
COc1ccc(-c2cc(-c3ccc4c(c3)OCO4)cc(=O)[nH]2)c(OC)c1	5	40000	1800	40	9000	1000	9000	> 100000	> 100000	Metabolite_Detected	12.9	30.1	Metabolite_Detected	9.22	12000	–	–
COc1ccc(-c2cc(-c3ccc4c(c3)OCO4)cc(=O)[nH]2)cc1OC	–	> 100000	> 100000	410	> 100000	> 244	–	–	–	–	–	–	–	–	–	–	–
COc1ccc(-c2cc(-c3ccc(O)c(O)c3)cc(=O)[nH]2)c(OC)c1	2.1	1500	700	500	1500	3	–	–	–	–	–	–	–	–	–	10.48	10.48
CCCOc1ccc(-c2cc(-c3ccc(OC)c(OC)c3)[nH]c(=O)c2)cc1	3	70000	20000	180	60000	389	–	–	–	–	–	–	–	–	–	–	–
COc1cc(OC)cc(-c2cc(-c3ccc4c(c3)OCO4)cc(=O)[nH]2)c1	2	700	200	350	400	2	–	–	–	–	–	–	–	–	–	–	–
COc1ccccc1-c1cc(-c2ccc3c(c2)OCO3)cc(=O)[nH]1	2	28000	3500	700	7000	40	–	–	–	–	–	–	–	–	–	–	–
COc1cc(-c2cc(-c3ccc4c(c3)OCO4)cc(=O)[nH]2)cc(OC)c1OC	>500	> 100000	200	50000	> 100000	> 2	–	–	–	–	–	–	–	–	–	–	–
O=c1cc(-c2ccc3c(c2)OCO3)cc(-c2ccc(Cl)cc2Cl)[nH]1	1.2	> 100000	70000	60000	85000	> 1.7	–	–	–	–	–	–	–	–	–	–	–
COc1ccc(/C=C\c2cc(OC)c(OC)c(OC)c2)cc1O [COMBRETASTATIN A4]	1	1.6	2	3	–	0.53	–	–	–	–	–	–	–	–	–	–	–
COc1ccc(-c2cc(-c3ccc(OC)cc3OC)[nH]c(=O)c2)cc1	2.5	1600	200	80	500	20	–	–	–	–	–	–	–	–	–	–	–
COc1ccc(-c2cc(-c3ccc4c(c3)OCO4)cc(=O)[nH]2)c(OC)c1OC	1.2	> 100000	10000	8000	12000	> 12.5	–	–	–	–	–	–	–	–	–	–	–
COc1ccc(-c2cc(-c3ccc(OC)c(OC)c3)cc(=O)[nH]2)c(OC)c1	2.5	50000	400	500	1000	100	–	–	–	–	–	–	–	–	–	–	–
CCCOc1ccc(-c2cc(-c3ccc(OC)cc3OC)[nH]c(=O)c2)cc1	5	50000	9000	400	45000	125	–	–	–	–	–	–	–	–	–	–	–
COc1ccc(-c2cc(-c3ccc4c(c3)OCO4)cc(=O)[nH]2)cc1	–	> 100000	> 100000	1000	> 100000	> 100	–	–	–	–	–	–	–	–	–	–	–
